According to ChEMBL document CHEMBL1777723, “Design, synthesis, and evaluation of bromo-retrochalcone derivatives as protein tyrosine phosphatase 1B inhibitors” (Bioorg Med Chem Lett, 2011):

Legend:
[1] = target: T1, Tyrosine-protein phosphatase non-receptor type 1 (Homo sapiens, UniProt P18031); assay: (§1) Inhibition of recombinant human PTP1B using p-nitrophenyl phosphate as substrate after 30 mins
T1 sequence (P18031 whole entry): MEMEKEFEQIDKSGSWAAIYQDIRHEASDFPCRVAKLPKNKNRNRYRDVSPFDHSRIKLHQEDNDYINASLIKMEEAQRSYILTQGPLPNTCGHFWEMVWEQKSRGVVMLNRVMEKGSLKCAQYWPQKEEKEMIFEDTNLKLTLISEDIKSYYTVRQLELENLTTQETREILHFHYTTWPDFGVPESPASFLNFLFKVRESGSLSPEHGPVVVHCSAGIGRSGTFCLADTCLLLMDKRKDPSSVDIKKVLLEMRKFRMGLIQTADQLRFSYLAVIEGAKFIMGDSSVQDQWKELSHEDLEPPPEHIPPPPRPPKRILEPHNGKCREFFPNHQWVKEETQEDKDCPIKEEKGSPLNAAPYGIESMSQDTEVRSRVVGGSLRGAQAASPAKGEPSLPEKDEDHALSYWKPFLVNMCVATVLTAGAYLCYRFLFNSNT
Procedure, shortened: (§2)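 Reaction buffer: 10 citrate pH […], 0.1 M NaCl, 1 mM EDTA, 1 mM dithiothreitol. Enzyme and sample were added with 50 of 4 mM pNPP substrate stock, incubated 30 min at 37 °C, then quenched with 10 N NaOH.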

[2] = target: T2, Tyrosine-protein phosphatase non-receptor type 1 (Homo sapiens) (UniProt P18031); assay: as §1; procedure, shortened: as §2
T2 sequence (whole entry): T1 sequence (P18031 whole entry)

Compound | IC50 [1] [µM] | inhibition [2]
CCOC(=O)CCCOc1ccc(C(=O)/C=C/c2cc(Br)c(O)cc2OC)cc1 | 10.8 | Dose-dependent effect
COc1cc(O)c(Br)cc1/C=C/C(=O)c1ccccc1N1CCCCC1 | 6.8 | Dose-dependent effect
COc1cccc(C(=O)/C=C/c2cc(Br)c(O)cc2OC)c1 | 11.1 | Dose-dependent effect
COc1cc(O)c(Br)cc1/C=C/C(=O)c1ccc(OCc2ccccc2)cc1 | 2.9 | Dose-dependent effect
COc1cc(O)c(Br)cc1/C=C/C(=O)c1ccc(-n2cccn2)cc1 | 6 | Dose-dependent effect
C=CCN(CC=C)c1cccc(C(=O)/C=C/c2cc(Br)c(O)cc2OC)c1 | 4.5 | Dose-dependent effect
COc1cc(O)c(Br)cc1/C=C/C(=O)c1ccc(OC(=O)c2ccc(Br)cc2)cc1 | 2.3 | Dose-dependent effect
C=C(C)C(C)c1cc(C(=O)/C=C/c2cc(Br)c(O)cc2O)ccc1OC (stereo unspecified) | 2.6 | Dose-dependent effect
C=C(C)C(C)c1cc(C(=O)/C=C/c2cc(Br)c(O)cc2OC)ccc1O (stereo unspecified) | 6.9 | Dose-dependent effect
COc1cc(O)c(Br)cc1/C=C/C(=O)c1ccc(OS(C)(=O)=O)cc1 | 18.4 | Dose-dependent effect
C=CCc1cc(C(=O)/C=C/c2cc(Br)c(O)cc2OC)ccc1OC | 5.3 | Dose-dependent effect
COc1cc(O)c(Br)cc1/C=C/C(=O)c1ccc(OC)c(CC=C(C)C)c1 | 2.9 | Dose-dependent effect
COc1cc(O)c(Br)cc1/C=C/C(=O)c1ccc(NC(=O)c2ccc(C(C)(C)C)cc2)cc1 | 3.4 | Dose-dependent effect
COc1cc(O)c(Br)cc1/C=C/C(=O)c1cc2c(cc1N(C)C)OCO2 | 6.3 | Dose-dependent effect
COc1cc(O)c(Br)cc1/C=C/C(=O)c1ccc(O)cc1 | 13.7 | Dose-dependent effect
COc1cc(O)c(Br)cc1/C=C/C(=O)c1ccc(O)c(CC=C(C)C)c1 | 4.4 | Dose-dependent effect
COc1cc(O)c(Br)cc1/C=C/C(=O)c1cccc(N)c1 | 6.8 | Dose-dependent effect
C=C(C)C(C)c1cc(C(=O)/C=C/c2cc(Br)c(O)cc2OC)ccc1OC (stereo unspecified) | 1.9 | Dose-dependent effect
COc1cc(O)c(Br)cc1/C=C/C(=O)c1ccc(N(C)C)cc1 | > 30 | 
COc1cc(O)c(Br)cc1/C=C/C(=O)c1ccc(OCC=C(C)C)cc1 | 3.5 | Dose-dependent effect
COc1ccc(C(=O)/C=C/c2cc(Br)c(O)cc2OC)cc1 | 9.9 | Dose-dependent effect

Compound | IC50 [1] [µM] | inhibition [2]
C=C(C)[C@H](C)c1cc(/C=C/C(=O)c2ccc(O)cc2)c(OC)cc1O [LICOCHALCONE E] | 20.7 | 
COc1cc(O)c(Br)cc1/C=C/C(=O)c1ccc(OS(=O)(=O)c2ccc(C)cc2)cc1 | 2.7 | Dose-dependent effect
C=CCc1cc(C(=O)/C=C/c2cc(Br)c(O)cc2OC)ccc1O | 7.1 | Dose-dependent effect
C=C(C)C(C)c1cc(C(=O)/C=C/c2cc(Br)c(OC3CCCCO3)cc2O)ccc1OC (stereo unspecified) | 2.9 | Dose-dependent effect
COc1cc(O)c(Br)cc1/C=C/C(=O)c1ccc(N2CCCCC2)cc1 | 2.6 | Dose-dependent effect
COc1cc(O)c(Br)cc1/C=C/C(=O)c1ccc(OC(=O)c2ccc(C(C)(C)C)cc2)cc1 | 2.4 | Dose-dependent effect
CCOC(=O)COc1ccc(C(=O)/C=C/c2cc(Br)c(O)cc2OC)cc1 | 15.2 | Dose-dependent effect
COc1cc(O)c(Br)cc1/C=C/C(=O)c1ccc(N2CCOCC2)cc1 | 8 | Dose-dependent effect
COc1cc(O)c(Br)cc1/C=C/C(=O)c1cccc(N(C)C)c1 | 26.4 | Dose-dependent effect
C=CCN(CC=C)c1ccc(C(=O)/C=C/c2cc(Br)c(O)cc2OC)cc1 | 3.4 | Dose-dependent effect
COc1cc(O)c(Br)cc1/C=C/C(=O)c1ccc(OC(=O)c2ccccc2)cc1 | 4.9 | Dose-dependent effect
COc1cc(O)c(Br)cc1/C=C/C(=O)c1cccc(NS(C)(=O)=O)c1 | 11.3 | Dose-dependent effect
COc1cc(O)c(Br)cc1/C=C/C(=O)c1ccc(OCC(=O)O)cc1 | > 30 | 
COc1cc(O)c(Br)cc1/C=C/C(=O)c1ccc(OCCCC(=O)O)cc1 | 30 | Dose-dependent effect
C=C(C)C(C)c1cc(C(=O)/C=C/c2cc(Br)c(OC3CCCCO3)cc2OC)ccc1O (stereo unspecified) | 10.3 | Dose-dependent effect
COc1cc(O)c(Br)cc1/C=C/C(=O)c1ccccc1N(C)C | 13.9 | Dose-dependent effect
COc1cc(O)c(Br)cc1/C=C/C(=O)c1ccc(N)cc1 | 6.2 | Dose-dependent effect
CCCCOc1ccc(C(=O)/C=C/c2cc(Br)c(O)cc2OC)cc1 | 4.2 | Dose-dependent effect
C=C(C)C(C)c1cc(C(=O)/C=C/c2cc(Br)c(O)cc2OC)ccc1OCC=C(C)C (stereo unspecified) | 7 | Dose-dependent effect
COc1cc(O)c(Br)cc1/C=C/C(=O)c1cccc(N2CCCCC2)c1 | 4.9 | Dose-dependent effect
C=CCN(CC=C)c1ccccc1C(=O)/C=C/c1cc(Br)c(O)cc1OC | 3.5 | Dose-dependent effect
